Data: ChEMBL document CHEMBL1158546, “Discovery of novel and potent leukotriene B4 receptor antagonists. Part 1” (J Med Chem, 2010)
≈ marks a conversion by molar mass, not a printed value. One block for each molecule: values may come before it. Calls of active or inactive are those of the source. The calls are words filed in the database; no cut-off is given here.

How the values were obtained:
[1] = molecular target: T1, Leukotriene B4 receptor 1 (Homo sapiens, UniProt Q15722); test: Antagonist activity at BLT1 receptor expressed in human HL60 cells assessed as inhibition of LTB4-stimulated calcium flux after 30 mins; type: functional, cell-based, HL-60; conditions: read-out: IC50
How it was run: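 HL-60 cells grown in RPMI-1640 with 20% FBS were plated at 2.0 × 10^5 cells/ml with 1 μM retinoic acid. They were dye-loaded in HBSS/20 mM HEPES/5 mM probenecid (0.05% BSA in the replacement buffer) for 1 h at 37 C. Compound (5 × 10^-11 to 3 × 10^-6 M final) was added for 30 min at room temperature, then 0.5 μM LTB4. Fluorescence was read every 1.5 s for 100 s and peak increase scored as % inhibition versus DMSO control.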

Neutrophil = test: Inhibition of LTB4-stimulated human neutrophils migration after 30 mins by using CyQuant GR fluorescent dye; type: functional, cell-based; conditions: Homo sapiens, Neutrophil, 0.5 h; read-out: IC50
How it was run: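 Human blood neutrophils (95-97% pure, isolated over Lympholyte-poly) at 5 × 10^6 cells/mL were preincubated with compound (3 × 10^-12 to 1 × 10^-6 M final) for 30 min at 37 C. Migration toward 100 ng/mL LTB4 across a polycarbonate membrane ran 90 min at 37 C. Migrated cells were lysed with CyQuant GR and read at 480/520 nm. IC50 was taken from a sigmoidal fit of % inhibition.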

[2] = Half life in Sprague-Dawley rat at 10 mg/kg, po; type: ADME, organism-based; design: dose 10 mg/kg, route oral; conditions: in vivo
How it was run: (§1)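 Rat single-dose PK, n = 3, with oral dosing at 10 mg/kg and intravenous dosing at 2.5 or 5 mg/kg.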

[3] = molecular target: T2, Voltage-gated inwardly rectifying potassium channel KCNH2 (Homo sapiens, UniProt Q12809); test: Inhibition of human ERG expressed in CHO cells assessed as reduction of current amplitude
Cytochrome P450 2D6 = Cytochrome P450 2D6 (Homo sapiens, UniProt P10635); test: Inhibition of CYP2D6 fluorescence method; type: ADME
How it was run: (§2)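 High-throughput CYP panel covering 1A2, 2D6, 2C9, 2C19 and 3A4, using fluorogenic substrates. IC50 was determined in μM.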

[4] = Volume of distribution at steady state in Sprague-Dawley rat at 2.5 mg/kg, iv; type: ADME, organism-based; design: dose 2.5 mg/kg, route intravenous; conditions: in vivo, read-out: Vdss
[5] = Solubility of compound in small intestinal contents in the fasted state at pH 6.5; type: ADME
How it was run: (§3)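 Solubility measured in simulated intestinal fluid at pH 5.0 (fed) or pH 6.5 (fasted), reported in μg/mL.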

Cytochrome P450 2C19 = Cytochrome P450 2C19 (Homo sapiens, UniProt P33261); test: Inhibition of CYP2C19 fluorescence method; type: ADME
How it was run: (§4)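 Cytochrome P450 high-throughput panel (1A2, 2D6, 2C9, 2C19, 3A4) using fluorogenic substrates; IC50 reported.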

Cynomolgus monkey = test: Antiinflammatory activity against ascaris suum antigen-evoked increase in neutrophils at bronchoalveolar lavage in cynomolgus monkey at 10 mg/kg, po after 1 hr treated before LTB4 challenge; type: functional, organism-based; design: dose 10 mg/kg; conditions: Macaca fascicularis, in the assay text read “before Ascaris suum antigen challenge” for “before LTB4 challenge”
How it was run: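 Male cynomolgus monkeys (4-10 kg) naturally hypersensitive to Ascaris suum had baseline BAL 24 h before challenge. They were dosed orally with 10 mg/kg in 15% Labrasol in PEG. One hour later, under ketamine/xylazine, they received antigen aerosol for 90 s by endotracheal tube. BAL neutrophil percentage came from 300-cell LeukoStat differentials, with hemocytometer totals. Analysis by two-way ANOVA/Bonferroni; 3-21 animals per group.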

Cytochrome P450 3A4 = Cytochrome P450 3A4 (Homo sapiens, UniProt P08684); test: Inhibition of CYP3A4 fluorescence method; type: ADME; how it was run: as §2
[6] = molecular target: T1, Leukotriene B4 receptor 1; test: Antagonist activity at FLAG-tagged human BLT1 receptor expressed in HEK293 cells assessed as inhibition of LTB4-stimulated calcium mobilization preincubated for 10 mins before LTB4 challenge; type: functional, cell-based
[7] = Clearance in Sprague-Dawley rat at 2.5 mg/kg, iv; type: ADME, organism-based; design: dose 2.5 mg/kg, route intravenous; conditions: in vivo
[8] = molecular target: T3, Leukotriene B4 receptor 2 (Homo sapiens, UniProt Q9NPC1); test: Antagonist activity at FLAG-tagged human BLT2 receptor expressed in HEK293 cells assessed as inhibition of LTB4-stimulated calcium mobilization preincubated for 10 mins before LTB4 challenge; type: functional, cell-based
T3 sequence (Q9NPC1 whole entry): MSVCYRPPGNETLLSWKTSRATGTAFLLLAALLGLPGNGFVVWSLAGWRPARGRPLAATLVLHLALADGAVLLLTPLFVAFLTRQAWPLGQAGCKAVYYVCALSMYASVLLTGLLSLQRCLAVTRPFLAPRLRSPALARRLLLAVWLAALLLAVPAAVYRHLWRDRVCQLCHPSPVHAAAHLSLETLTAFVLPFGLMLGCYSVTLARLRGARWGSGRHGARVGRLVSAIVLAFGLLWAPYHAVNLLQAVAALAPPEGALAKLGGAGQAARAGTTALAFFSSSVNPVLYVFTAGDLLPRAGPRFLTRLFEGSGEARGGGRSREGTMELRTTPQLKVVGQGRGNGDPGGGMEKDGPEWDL

[9] = Solubility of compound in small intestinal contents in the fed state at pH 5; type: ADME; how it was run: as §3
[10] = molecular target: T2, Voltage-gated inwardly rectifying potassium channel KCNH2; test: Inhibition of human ERG expressed in CHO cells at 3 uM assessed as reduction of current amplitude
[11] = Oral bioavailability in Sprague-Dawley rat at 10 mg/kg, po; type: ADME, organism-based; conditions: in vivo; how it was run: as §1
[12] = Cmax in Sprague-Dawley rat at 10 mg/kg, po; type: ADME, organism-based; design: dose 10 mg/kg, route oral; conditions: in vivo; how it was run: as §1
Cavia porcellus = test: Antiinflammatory activity against LTB4-evoked eosinophilic pulmonary inflammation in Hartley guinea pig at 10 mg/kg, po after 1 hr treated before LTB4 challenge; type: functional, organism-based; design: dose 10 mg/kg
How it was run: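 Male Hartley guinea pigs (250-350 g) were dosed orally with 10 mg/kg in 2% Klucel LF/0.1% Tween-80. One hour later they were exposed to 10 μg/mL LTB4 aerosol for 20 min. BAL (3 × 5 mL HBSS) was done 2 h after challenge under pentobarbital. Cells were counted, and differentials of at least 300 cells were taken on Wright-stained cytospins. Analysis by two-way ANOVA/Bonferroni; 4-20 animals per group.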

Cytochrome P450 1A2 = molecular target: T4, Cytochrome P450 1A2 (Homo sapiens, UniProt P05177); test: Inhibition of CYP1A2 by fluorescence method; type: ADME; how it was run: as §4
T4 sequence (P05177 whole entry): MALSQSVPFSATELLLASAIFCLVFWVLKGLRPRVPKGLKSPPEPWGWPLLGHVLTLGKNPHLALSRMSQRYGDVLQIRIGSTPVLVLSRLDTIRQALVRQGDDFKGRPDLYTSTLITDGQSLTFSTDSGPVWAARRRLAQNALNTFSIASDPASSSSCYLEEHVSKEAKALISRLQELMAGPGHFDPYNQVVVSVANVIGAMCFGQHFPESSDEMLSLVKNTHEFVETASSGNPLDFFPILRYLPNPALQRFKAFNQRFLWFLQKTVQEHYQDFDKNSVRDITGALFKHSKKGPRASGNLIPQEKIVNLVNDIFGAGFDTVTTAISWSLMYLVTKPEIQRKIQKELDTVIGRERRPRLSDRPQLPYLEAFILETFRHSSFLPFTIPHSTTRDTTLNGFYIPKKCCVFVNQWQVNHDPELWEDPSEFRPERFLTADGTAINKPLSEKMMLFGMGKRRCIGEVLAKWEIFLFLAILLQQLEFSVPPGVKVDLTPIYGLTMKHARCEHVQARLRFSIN

[13] = Half life in Sprague-Dawley rat at 2.5 mg/kg, iv; type: ADME, organism-based; design: dose 2.5 mg/kg, route intravenous; conditions: in vivo
[14] = Tmax in Sprague-Dawley rat at 10 mg/kg, po; type: ADME, organism-based; design: dose 10 mg/kg, route oral; conditions: in vivo; how it was run: as §1
Cytochrome P450 2C9 = Cytochrome P450 2C9 (Homo sapiens, UniProt P11712); test: Inhibition of CYP2C9 fluorescence method; type: ADME
Sequence of Cytochrome P450 2C9 (P11712 whole entry): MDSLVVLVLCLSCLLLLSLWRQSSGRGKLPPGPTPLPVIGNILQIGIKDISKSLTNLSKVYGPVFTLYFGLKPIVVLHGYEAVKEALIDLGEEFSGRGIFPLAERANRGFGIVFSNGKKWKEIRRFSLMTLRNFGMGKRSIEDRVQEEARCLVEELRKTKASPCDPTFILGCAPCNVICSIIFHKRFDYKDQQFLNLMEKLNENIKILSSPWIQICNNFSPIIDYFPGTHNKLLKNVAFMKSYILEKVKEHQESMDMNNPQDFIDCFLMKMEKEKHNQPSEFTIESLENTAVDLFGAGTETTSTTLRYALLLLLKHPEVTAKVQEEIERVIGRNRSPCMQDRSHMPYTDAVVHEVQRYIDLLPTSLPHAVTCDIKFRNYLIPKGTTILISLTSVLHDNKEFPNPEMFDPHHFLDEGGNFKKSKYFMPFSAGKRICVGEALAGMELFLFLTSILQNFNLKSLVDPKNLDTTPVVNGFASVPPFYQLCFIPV

T1 sequence (Q15722 whole entry): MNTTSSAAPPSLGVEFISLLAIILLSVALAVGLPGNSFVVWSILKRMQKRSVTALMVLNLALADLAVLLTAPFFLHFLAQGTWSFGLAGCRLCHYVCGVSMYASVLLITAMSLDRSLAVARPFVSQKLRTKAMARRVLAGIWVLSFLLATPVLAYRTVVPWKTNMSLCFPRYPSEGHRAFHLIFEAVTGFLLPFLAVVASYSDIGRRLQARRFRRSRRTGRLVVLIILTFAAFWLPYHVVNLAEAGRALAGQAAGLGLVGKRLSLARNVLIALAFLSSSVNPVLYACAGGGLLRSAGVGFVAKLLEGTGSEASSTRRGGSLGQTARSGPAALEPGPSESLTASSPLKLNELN
T2 sequence (Q12809 whole entry): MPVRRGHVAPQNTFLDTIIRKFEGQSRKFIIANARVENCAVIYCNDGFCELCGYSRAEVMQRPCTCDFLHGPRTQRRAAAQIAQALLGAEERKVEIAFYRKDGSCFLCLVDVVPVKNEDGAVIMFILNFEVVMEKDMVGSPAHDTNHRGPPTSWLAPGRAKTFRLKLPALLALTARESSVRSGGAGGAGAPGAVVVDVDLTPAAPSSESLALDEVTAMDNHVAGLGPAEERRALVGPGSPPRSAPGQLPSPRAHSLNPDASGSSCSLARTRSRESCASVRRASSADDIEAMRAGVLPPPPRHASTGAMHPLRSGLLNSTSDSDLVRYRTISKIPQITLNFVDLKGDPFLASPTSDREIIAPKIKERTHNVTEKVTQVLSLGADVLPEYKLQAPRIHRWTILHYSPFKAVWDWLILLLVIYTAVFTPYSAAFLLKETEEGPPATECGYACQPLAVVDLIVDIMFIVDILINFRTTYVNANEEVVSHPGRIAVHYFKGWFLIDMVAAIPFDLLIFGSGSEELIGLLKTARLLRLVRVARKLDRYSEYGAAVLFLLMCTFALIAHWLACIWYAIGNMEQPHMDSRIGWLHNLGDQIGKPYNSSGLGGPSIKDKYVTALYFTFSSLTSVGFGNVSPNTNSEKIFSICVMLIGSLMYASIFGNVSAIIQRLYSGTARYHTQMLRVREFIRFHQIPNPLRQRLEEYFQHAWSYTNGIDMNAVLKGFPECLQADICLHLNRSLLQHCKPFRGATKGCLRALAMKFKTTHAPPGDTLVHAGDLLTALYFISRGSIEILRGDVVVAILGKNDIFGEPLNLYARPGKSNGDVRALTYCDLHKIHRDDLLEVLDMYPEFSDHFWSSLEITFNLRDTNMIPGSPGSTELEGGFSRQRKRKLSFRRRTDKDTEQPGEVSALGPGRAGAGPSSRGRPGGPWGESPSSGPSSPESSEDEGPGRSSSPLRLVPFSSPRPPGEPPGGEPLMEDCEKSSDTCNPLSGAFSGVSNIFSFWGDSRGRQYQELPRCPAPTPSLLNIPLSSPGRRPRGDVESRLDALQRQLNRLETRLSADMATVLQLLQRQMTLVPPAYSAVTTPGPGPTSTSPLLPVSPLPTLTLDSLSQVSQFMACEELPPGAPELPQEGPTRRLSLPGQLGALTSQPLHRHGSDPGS
Sequence of Cytochrome P450 2C19 (P33261 whole entry): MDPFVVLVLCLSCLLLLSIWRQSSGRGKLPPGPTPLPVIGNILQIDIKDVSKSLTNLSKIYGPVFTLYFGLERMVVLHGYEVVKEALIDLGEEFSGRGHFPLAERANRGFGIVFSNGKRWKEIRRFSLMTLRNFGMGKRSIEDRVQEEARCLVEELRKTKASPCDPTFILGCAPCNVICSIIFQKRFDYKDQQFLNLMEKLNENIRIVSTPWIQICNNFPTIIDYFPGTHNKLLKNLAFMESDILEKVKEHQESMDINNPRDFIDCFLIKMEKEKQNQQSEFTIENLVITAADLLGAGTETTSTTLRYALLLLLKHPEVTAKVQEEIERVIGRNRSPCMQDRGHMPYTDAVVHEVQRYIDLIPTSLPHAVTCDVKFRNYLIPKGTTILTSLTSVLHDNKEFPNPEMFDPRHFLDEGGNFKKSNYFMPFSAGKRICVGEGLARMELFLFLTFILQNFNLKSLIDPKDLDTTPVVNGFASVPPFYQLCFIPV
Sequence of Cytochrome P450 3A4 (P08684 whole entry): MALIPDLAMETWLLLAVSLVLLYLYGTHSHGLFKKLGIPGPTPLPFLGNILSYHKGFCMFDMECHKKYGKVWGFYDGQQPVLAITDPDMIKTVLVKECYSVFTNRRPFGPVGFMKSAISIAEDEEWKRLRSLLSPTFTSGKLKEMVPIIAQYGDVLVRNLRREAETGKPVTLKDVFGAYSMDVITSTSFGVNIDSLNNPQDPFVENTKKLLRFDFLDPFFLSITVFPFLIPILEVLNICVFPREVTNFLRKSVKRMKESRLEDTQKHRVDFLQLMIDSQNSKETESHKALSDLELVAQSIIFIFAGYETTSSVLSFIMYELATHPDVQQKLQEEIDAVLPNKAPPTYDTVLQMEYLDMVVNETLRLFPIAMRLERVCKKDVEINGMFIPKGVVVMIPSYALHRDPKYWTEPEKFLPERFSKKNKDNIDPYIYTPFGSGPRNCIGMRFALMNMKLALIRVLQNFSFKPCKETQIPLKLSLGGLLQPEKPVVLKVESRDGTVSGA
Sequence of Cytochrome P450 2D6 (P10635 whole entry): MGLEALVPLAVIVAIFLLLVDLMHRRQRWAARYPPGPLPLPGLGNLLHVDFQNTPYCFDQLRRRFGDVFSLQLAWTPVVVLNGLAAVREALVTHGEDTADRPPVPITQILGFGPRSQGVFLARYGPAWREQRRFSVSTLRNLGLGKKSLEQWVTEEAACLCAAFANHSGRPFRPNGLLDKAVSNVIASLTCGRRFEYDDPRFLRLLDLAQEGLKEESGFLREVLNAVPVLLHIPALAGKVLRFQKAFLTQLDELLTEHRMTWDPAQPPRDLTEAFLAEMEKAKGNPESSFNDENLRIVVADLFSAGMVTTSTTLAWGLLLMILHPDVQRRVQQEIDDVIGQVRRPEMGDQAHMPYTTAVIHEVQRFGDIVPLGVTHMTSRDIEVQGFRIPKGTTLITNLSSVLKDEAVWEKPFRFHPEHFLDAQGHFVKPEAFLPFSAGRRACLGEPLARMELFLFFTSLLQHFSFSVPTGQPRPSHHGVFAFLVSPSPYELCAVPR

- IC50 [1]: 0.57 nM
SMILES: O=C(O)CCCOc1cccc(CCCCCCOc2cc(-c3ccsc3)cc(-c3ccnc(Cl)c3)c2)c1CCC(=O)O

- IC50 [1]: 0.58 nM
SMILES: O=C(O)CCCOc1cccc(CCCCCCOc2cc(-c3ccsc3)cc(-c3ccsc3)c2)c1CCC(=O)O

- IC50 (Neutrophil): 0.2 nM
- IC50 [1]: 0.36 nM
SMILES: O=C(O)CCCOc1cccc(CCCCCCOc2cc(-c3ccccc3)cc(-c3ccsc3)c2)c1CCC(=O)O

- IC50 [1]: 0.2 nM
SMILES: O=C(O)CCCOc1cccc(CCCCCCOc2cc(-c3ccncc3)cc(-c3ccsc3)c2)c1CCC(=O)O

- IC50 [1]: 60.2 nM
SMILES: O=C(O)CCCOc1cccc(CCCCCCOc2cc(-c3ccc(F)cc3)cc(-c3ccc4c(c3)OCCO4)c2)c1CCC(=O)O

- IC50 (Neutrophil): 0.2 nM
- IC50 [1]: 0.38 nM
SMILES: O=C(O)CCCOc1cccc(CCCCCCOc2cc(-c3cncnc3)cc(-c3ccc4c(c3)OCO4)c2)c1CCC(=O)O

- IC50 [1]: 5.35 nM
SMILES: O=C(O)CCCOc1cccc(CCCCCCOc2cc(-c3cncnc3)cc(-c3cncnc3)c2)c1CCC(=O)O

- IC50 (Neutrophil): 0.2 nM
- IC50 [1]: 0.18 nM
SMILES: O=C(O)CCCOc1cccc(CCCCCCOc2cc(-c3ccncc3)cc(-c3cccc(F)c3)c2)c1CCC(=O)O

- IC50 [1]: 5.39 nM
SMILES: O=C(O)CCCOc1cccc(CCCCCCOc2cc(-c3ccc4c(c3)OCO4)cc(-c3ccc4c(c3)OCO4)c2)c1CCC(=O)O

- half-life [2]: 2.9 h
- IC50 (Cytochrome P450 2D6): > 7500 nM
- Vd [4]: 0.3 L/kg
- solubility [5]: 16.5 µg/mL (≈ 28.4 µM)
- IC50 (Cytochrome P450 2C19): > 7500 nM
- IC50 (Cytochrome P450 3A4): > 7500 nM
- IC50 [6]: 205 nM
- IC50 (Neutrophil): 1.8 nM
- IC50 [1]: 0.48 nM
- clearance [7]: 7.53 mL/min/kg
- IC50 [8]: 3060 nM
- solubility [9]: 27.7 µg/mL (≈ 47.6 µM)
- bioavailability [11]: 28%
- Cmax [12]: 2110 nM
- IC50 (Cytochrome P450 1A2): > 7500 nM
- half-life [13]: 2.1 h
- Tmax [14]: 2.3 h
- IC50 (Cytochrome P450 2C9): > 12500 nM
SMILES: O=C(O)CCCOc1cccc(CCCCCCOc2cc(-c3ccccc3)cc(-c3ccccc3)n2)c1CCC(=O)O
- IC50 [3]: > 3000 nM
- Activity (Cynomolgus monkey): Active
- INH [10]: Not Active
- Activity (Cavia porcellus): Active

- IC50 [1]: 14 nM
SMILES: O=C(O)CCCOc1cccc(CCCCCCOc2cc(-c3cccc(F)c3)cc(-c3ccc4[nH]ccc4c3)c2)c1CCC(=O)O
